Measurements published in article PMC3445631 (Bioorganic & medicinal chemistry letters, 2012).

What was measured:
[1] = biological target: hCB2 (Homo sapiens, UniProt P34972); assay: Photolabeling of hCB2; assay type: binding
[2] = biological target: mCB2 receptor (Mus musculus, UniProt P47936); assay: Photolabeling of mCB2; assay type: binding; details: HEK293 cell membranes expressing mCB2, photoactivated
Outline: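 Compound-free membranes were run in parallel as control. Incubated 30 min at 37°C, then UV-irradiated at 365 nm for 1 h on ice. Washed with 1% BSA TME, then plain TME. Followed by [3H]CP-55940 saturation binding.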

mCB2 receptor, sequence (P47936 whole entry): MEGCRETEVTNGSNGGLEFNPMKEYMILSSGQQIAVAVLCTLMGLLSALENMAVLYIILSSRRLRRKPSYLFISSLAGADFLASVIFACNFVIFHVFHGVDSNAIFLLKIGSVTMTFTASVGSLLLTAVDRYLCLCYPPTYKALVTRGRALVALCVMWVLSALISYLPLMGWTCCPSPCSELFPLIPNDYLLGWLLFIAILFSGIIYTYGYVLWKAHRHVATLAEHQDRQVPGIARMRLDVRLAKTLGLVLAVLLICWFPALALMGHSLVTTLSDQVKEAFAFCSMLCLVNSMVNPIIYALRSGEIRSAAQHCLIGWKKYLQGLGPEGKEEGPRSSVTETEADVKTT
hCB2, sequence (P34972 whole entry): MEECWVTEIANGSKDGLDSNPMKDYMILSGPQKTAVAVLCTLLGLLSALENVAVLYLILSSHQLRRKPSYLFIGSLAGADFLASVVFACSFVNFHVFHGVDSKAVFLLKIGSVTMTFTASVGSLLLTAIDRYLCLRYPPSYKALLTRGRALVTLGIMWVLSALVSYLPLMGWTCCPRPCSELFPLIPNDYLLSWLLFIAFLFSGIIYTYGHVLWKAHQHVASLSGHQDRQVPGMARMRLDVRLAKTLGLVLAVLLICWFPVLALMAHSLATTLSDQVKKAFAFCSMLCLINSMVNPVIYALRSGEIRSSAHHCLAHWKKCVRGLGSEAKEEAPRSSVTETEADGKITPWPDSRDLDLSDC

CC1(C)Oc2cc(C(=O)c3cccc(C(F)(F)F)c3)cc(O)c2[C@@H]2C[C@H](O)CC[C@H]21 [Compound 49]
extent of labeling of hCB2 [1]: 30% | ability to photolabel the mCB2 receptor [2]: also labeled, however, less effectively

CC1(C)Oc2cc(C(=O)c3c[nH]c4ccccc34)cc(O)c2[C@@H]2C[C@H](O)CC[C@H]21 [Compound 50]
ability to photolabel the mCB2 receptor [2]: failed to label mCB2
